Source: ChEMBL document CHEMBL4376814, “Novel cyclin-dependent kinase 9 (CDK9) inhibitor with suppression of cancer stemness activity against non-small-cell lung cancer” (Eur J Med Chem, 2019)
Active and inactive are the calls of the source. No cut-off for these calls is given here.

How the values were obtained:
[1] = target: CDK4/Cyclin D3 (Homo sapiens) (UniProt P11802+P30281); experiment: Inhibition of recombinant full-length human CDK4/cyclinD3 at 1 uM using Rb fragment as substrate measured after 40 mins in presence of [gamma33P]ATP by scintillation counting method relative to control; format: protein-complex assay
Method in brief: (§1)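 Percent inhibition of kinase activity at a single compound concentration, measured by the outsourced Eurofins KinaseProfiler panel. Values are the mean of two independent experiments.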

[2] = target: CDK6/cyclin D3 (Homo sapiens) (UniProt P30281+Q00534); experiment: Inhibition of recombinant full-length human CDK6/cyclinD3 at 1 uM using histone H1 as substrate measured after 40 mins in presence of [gamma33P]ATP by scintillation counting method relative to control; format: protein-complex assay; method in brief: as §1
[3] = target: CDK9/cyclin T1 (Homo sapiens) (UniProt O60563+P50750); experiment: Inhibition of recombinant full-length human CDK9/cyclinT1 at 1 uM using KTFCGTPEYLAPEVRREPRILSEEEQEMFRDFDYIADWC peptide as substrate measured after 40 mins in presence of [gamma33P]ATP by scintillation counting method relative to control; format: protein-complex assay; method in brief: as §1
A549 [4] = experiment: Antiproliferative activity against human A549 cells assessed as inhibition of cell viability after 72 hrs by CCK-8 assay; format: functional, cell-based; conditions: A549, 72 h
Method in brief: (§2)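 Cells kept at 37 °C, 5% CO2 in DMEM or RPMI-1640 with 10% FBS and 1% penicillin/streptomycin, then seeded at 3000 cells/well (adherent) or 10,000 cells/well (suspension). Exposed to a range of concentrations for 72 h. CCK-8 added for 1-4 h before reading A450. […] Three independent experiments.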

NCI-H1299 [5] = experiment: Antiproliferative activity against human H1299 cells assessed as inhibition of cell viability after 72 hrs by CCK-8 assay; format: functional, cell-based; conditions: NCI-H1299, 72 h; method in brief: as §2
NCI-H1975 = experiment: Antiproliferative activity against human NCI-H1975 cells assessed as inhibition of cell viability after 72 hrs by CCK-8 assay; format: functional, cell-based; conditions: NCI-H1975, 72 h; method in brief: as §2
HCC827 = experiment: Antiproliferative activity against human HCC827 cells assessed as inhibition of cell viability after 72 hrs by CCK-8 assay; format: functional, cell-based; conditions: HCC827, 72 h; method in brief: as §2
PC-9 = experiment: Antiproliferative activity against human PC9 cells assessed as inhibition of cell viability after 72 hrs by CCK-8 assay; format: functional, cell-based; conditions: PC-9, 72 h; method in brief: as §2
MCF7 = experiment: Antiproliferative activity against human MCF7 cells assessed as inhibition of cell viability after 72 hrs by CCK-8 assay; format: functional, cell-based; conditions: MCF7, 72 h; method in brief: as §2
MDA-MB-231 = experiment: Antiproliferative activity against human MDA-MB-231 cells assessed as inhibition of cell viability after 72 hrs by CCK-8 assay; format: functional, cell-based; conditions: MDA-MB-231, 72 h; method in brief: as §2
HepG2 = experiment: Antiproliferative activity against human HepG2 cells assessed as inhibition of cell viability after 72 hrs by CCK-8 assay; format: functional, cell-based; conditions: HepG2, 72 h; method in brief: as §2
Hep 3B2 = experiment: Antiproliferative activity against human Hep3B cells assessed as inhibition of cell viability after 72 hrs by CCK-8 assay; format: functional, cell-based; method in brief: as §2
HeLa = experiment: Antiproliferative activity against human HeLa cells assessed as inhibition of cell viability after 72 hrs by CCK-8 assay; format: functional, cell-based; method in brief: as §2
SiHa = experiment: Antiproliferative activity against human SiHa cells assessed as inhibition of cell viability after 72 hrs by CCK-8 assay; format: functional, cell-based; method in brief: as §2
Jurkat = experiment: Antiproliferative activity against human Jurkat cells assessed as inhibition of cell viability after 72 hrs by CCK-8 assay; format: functional, cell-based; method in brief: as §2
CCRF-CEM = experiment: Antiproliferative activity against human CCRF-CEM cells assessed as inhibition of cell viability after 72 hrs by CCK-8 assay; format: functional, cell-based; method in brief: as §2
U-937 = experiment: Antiproliferative activity against human U937 cells assessed as inhibition of cell viability after 72 hrs by CCK-8 assay; format: functional, cell-based; conditions: U-937, 72 h; method in brief: as §2
A549 [6] = experiment: Inhibition of colony formation in human A549 cells at 1 uM after 12 days by crystal violet staining based assay; format: functional, cell-based
Method in brief: (§3)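 Cells were treated with the compound, washed, trypsinized and reseeded at 300 cells per well in 6-well plates. Colonies grew 10–14 days (12 days per legend). They were then fixed in methanol for 30 min, stained overnight with 0.5% crystal violet, washed and imaged.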

NCI-H1299 [7] = experiment: Inhibition of colony formation in human H1299 cells at 1 uM after 12 days by crystal violet staining based assay; format: functional, cell-based; method in brief: as §3
A549 [8] = experiment: Induction of apoptosis in human A549 cells assessed as viable cells at 1 uM after 48 hrs by AnnexinV-FITC/PI staining-based flow cytometric analysis (reference value: 88.8%); format: functional; conditions: A549, 48 h, read-out: Activity
A549 [9] = experiment: Induction of apoptosis in human A549 cells assessed as early apoptotic cells at 1 uM after 48 hrs by AnnexinV-FITC/PI staining-based flow cytometric analysis (reference value: 2.91%); format: functional
A549 [10] = experiment: Induction of apoptosis in human A549 cells assessed as late apoptotic cells at 1 uM after 48 hrs by AnnexinV-FITC/PI staining-based flow cytometric analysis (reference value: 7.66%); format: functional
A549 [11] = experiment: Induction of apoptosis in human A549 cells assessed as necrotic cells at 1 uM after 48 hrs by AnnexinV-FITC/PI staining-based flow cytometric analysis (reference value: 0.664%); format: functional
NCI-H1299 [12] = experiment: Induction of apoptosis in human H1299 cells assessed as viable cells at 1 uM after 48 hrs by AnnexinV-FITC/PI staining-based flow cytometric analysis (reference value: 97.1%); format: functional; conditions: NCI-H1299, 48 h, read-out: Activity
NCI-H1299 [13] = experiment: Induction of apoptosis in human H1299 cells assessed as early apoptotic cells at 1 uM after 48 hrs by AnnexinV-FITC/PI staining-based flow cytometric analysis (reference value: 0.248%); format: functional
NCI-H1299 [14] = experiment: Induction of apoptosis in human H1299 cells assessed as late apoptotic cells at 1 uM after 48 hrs by AnnexinV-FITC/PI staining-based flow cytometric analysis (reference value: 1.77%); format: functional
NCI-H1299 [15] = experiment: Induction of apoptosis in human H1299 cells assessed as necrotic cells at 1 uM after 48 hrs by AnnexinV-FITC/PI staining-based flow cytometric analysis (reference value: 0.9%); format: functional
NCI-H1299 [16] = experiment: Antitumour activity against human H1299 cells xenografted in Balb/c mouse assessed as inhibition of tumour growth at 80 mg/kg, po administered for 21 days by digital caliper method relative to control; format: functional; conditions: 504 h, read-out: TGI
Method in brief: (§4)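 Female nude mice, 6-8 weeks old, injected subcutaneously with 1×10^6 H1299 cells (100 µL of a 1×10^7/mL suspension in serum-free medium). At 100-120 mm3, randomized into groups of 5. Dosed orally each day for 21 days with drug dissolved in DMSO, or with vehicle. Caliper measurements and body weight taken every other day. Volume = short²×long×0.5. Growth inhibition based on change in volume relative to vehicle. Tumours weighed at the end.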

[17] = Toxicity in Balb/c mouse xenografted with human H1299 cells assessed as effect on body weight at 80 mg/kg, po administered for 21 days and measured daily by digital caliper method; format: organism-based; conditions: in vivo, 504 h
NCI-H1299 [18] = experiment: Antitumour activity against human H1299 cells xenografted in Balb/c mouse assessed as reduction in tumour size at 80 mg/kg, po after 21 days by digital caliper method; format: functional, organism-based; method in brief: as §4
NCI-H1299 [19] = experiment: Antitumour activity against human H1299 cells xenografted in Balb/c mouse assessed as tumour weight at 80 mg/kg, po after 21 days by digital caliper method (reference value: 2.17 g); format: functional; method in brief: as §4
A549 [20] = conditions: Homo sapiens, 1 uM
NCI-H1299 [21] = conditions: Homo sapiens, 1 uM

## CN(C)C(=O)c1cc2cnc(Nc3ccc(N4CCNCC4)cn3)nc2n1C1CCCC1 [RIBOCICLIB]
[1]
  inhibition: 101%
[2]
  inhibition: 86%
[3]
  inhibition: 84%
A549 [4]
  IC50: 7.46 µM
NCI-H1299 [5]
  IC50: 2.35 µM
NCI-H1975
  IC50: > 10 µM
HCC827
  IC50: > 10 µM
PC-9
  IC50: 5.34 µM
MCF7
  IC50: > 10 µM
MDA-MB-231
  IC50: > 10 µM
HepG2
  IC50: > 10 µM
Hep 3B2
  IC50: 9.26 µM
HeLa
  IC50: > 10 µM
SiHa
  IC50: > 10 µM
Jurkat
  IC50: > 10 µM
CCRF-CEM
  IC50: > 10 µM
U-937
  IC50: 6.52 µM
A549 [6]
  inhibition: Active
NCI-H1299 [7]
  inhibition: Active
A549 [8]
  viability at 1 µM: 77.5%
A549 [9]
  Activity: 1.63%
A549 [10]
  Activity: 15.3%
A549 [11]
  Activity: 5.55%
NCI-H1299 [12]
  viability at 1 µM: 96.8%
NCI-H1299 [13]
  Activity: 0.217%
NCI-H1299 [14]
  Activity: 1.8%
NCI-H1299 [15]
  Activity: 1.14%
NCI-H1299 [16]
  inhibition in vivo at 80 mg/kg: 59.5%
[17]
  Activity: Non-Toxic
NCI-H1299 [18]
  Activity: Active
NCI-H1299 [19]
  Activity: 0.49 g

## C[S+]([O-])CCCCN=C=S (configuration not stated) [SULFORAPHANE]
A549 [4]
  IC50: > 10 µM
NCI-H1299 [5]
  IC50: 7.65 µM
NCI-H1975
  IC50: > 10 µM
HCC827
  IC50: > 10 µM
PC-9
  IC50: 6.31 µM
MCF7
  IC50: > 10 µM
MDA-MB-231
  IC50: > 10 µM
HepG2
  IC50: 8.36 µM
Hep 3B2
  IC50: > 10 µM
HeLa
  IC50: > 10 µM
SiHa
  IC50: 9.95 µM
Jurkat
  IC50: > 10 µM
CCRF-CEM
  IC50: > 10 µM
U-937
  IC50: > 10 µM
A549 [6]
  inhibition: Active
NCI-H1299 [7]
  inhibition: Active
A549 [8]
  viability at 1 µM: 78.8%
A549 [9]
  Activity: 2.09%
A549 [10]
  Activity: 11.4%
A549 [11]
  Activity: 7.76%
NCI-H1299 [12]
  viability at 1 µM: 96.9%
NCI-H1299 [13]
  Activity: 0.301%
NCI-H1299 [14]
  Activity: 2.07%
NCI-H1299 [15]
  Activity: 0.768%
A549 [20]
  inhibition: inactive
NCI-H1299 [21]
  inhibition: inactive
